Test results: ChEMBL document CHEMBL1144876, “Benzodiazepines as potent and selective bradykinin B1 antagonists” (J Med Chem, 2003)

How the values were obtained:
B1 bradykinin receptor [1] = target: T1, B1 bradykinin receptor (Rattus norvegicus, UniProt P97583); test: Compound was tested for inhibition against rat Bradykinin receptor B1 using FLIPR assay
T1 sequence (P97583 whole entry): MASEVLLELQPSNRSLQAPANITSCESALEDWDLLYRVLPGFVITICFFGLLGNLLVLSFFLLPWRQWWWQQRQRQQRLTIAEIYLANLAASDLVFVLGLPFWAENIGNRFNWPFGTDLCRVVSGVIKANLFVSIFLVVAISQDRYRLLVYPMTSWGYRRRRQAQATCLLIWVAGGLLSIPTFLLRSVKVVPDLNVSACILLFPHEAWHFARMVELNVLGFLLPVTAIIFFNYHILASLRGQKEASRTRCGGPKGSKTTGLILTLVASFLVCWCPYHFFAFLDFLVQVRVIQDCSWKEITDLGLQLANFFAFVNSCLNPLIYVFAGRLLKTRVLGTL

B1 bradykinin receptor [2] = target: T1, B1 bradykinin receptor; test: Compound was tested for inhibition against rat Bradykinin receptor B1
Outline: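 Radioligand binding using the appropriate radioligand on CHO cells stably expressing rat bradykinin B1 receptor; Ki (nM) determined radiometrically; interassay variability about 10%.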

[3] = Oral bioavailability in rat; format: ADME, organism-based; settings: in vivo
[4] = Half life after intravenous administration in rat; format: ADME, organism-based; settings: in vivo
B1 bradykinin receptor [5] = target: T2, B1 bradykinin receptor (Homo sapiens, UniProt P46663); test: Compound was tested for inhibition against human bradykinin B1 receptor using FLIPR assay
T2 sequence (P46663 whole entry): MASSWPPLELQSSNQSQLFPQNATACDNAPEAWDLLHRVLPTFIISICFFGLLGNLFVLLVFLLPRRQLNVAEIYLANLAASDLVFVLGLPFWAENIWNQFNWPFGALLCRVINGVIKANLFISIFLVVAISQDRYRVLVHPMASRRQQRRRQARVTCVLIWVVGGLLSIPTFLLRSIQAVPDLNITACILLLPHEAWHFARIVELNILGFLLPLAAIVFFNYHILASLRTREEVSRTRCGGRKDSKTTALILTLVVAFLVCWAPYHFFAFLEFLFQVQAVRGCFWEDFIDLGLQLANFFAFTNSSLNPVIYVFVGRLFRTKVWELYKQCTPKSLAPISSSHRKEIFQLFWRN

B1 bradykinin receptor [6] = target: T2, B1 bradykinin receptor; test: Inhibition of human bradykinin B1 receptor

Row | SMILES | IC50 (B1 bradykinin receptor [1]) [nM] | Ki (B1 bradykinin receptor [2]) [nM] | bioavailability [3] [%] | half-life [4] [h] | IC50 (B1 bradykinin receptor [5]) [nM] | Ki (B1 bradykinin receptor [6]) [nM]
1 | CCCN1C(=O)[C@H](NC(=O)Nc2ccc(N3CCN(c4ccncc4)CC3)cc2)N=C(CCc2ccccc2)c2ccccc21 | 2.8 | 0.92 | 3.4 | 2.7 | – | –
2 | CCCN1C(=O)[C@H](NC(=O)Nc2ccc(N3CCC(N4CCCCC4)CC3)cc2)N=C(C2CCCCC2)c2ccccc21 | 59 | 18.3 | 10 | 3.2 | 24.7 | 5.73
3 | CCCN1C(=O)[C@H](NC(=O)Nc2ccc(N3CCC(N4CCCCC4)CC3)cc2)N=C(CCc2ccccc2)c2ccccc21 | 7.25 | 1.97 | 4.9 | 2.4 | 4.83 | 1.37
4 | CCCN1C(=O)[C@H](NC(=O)Nc2ccc(N3CCN(c4ccncc4)CC3)cc2)N=C(C2CCCCC2)c2ccccc21 | 24.2 | – | 2.5 | 2.3 | 8 | 1.33
5 | CCCN1C(=O)[C@H](NC(=O)Nc2ccc(N3CCC(N4CCCCC4)CC3)cc2)N=C(c2ccc(C)cc2)c2ccccc21 | 27 | 17 | 32 | 4.3 | 64.5 | 13.4
6 | CCCN1C(=O)[C@@H](NC(=O)Nc2ccc(N3CCC(N4CCCCC4)CC3)cc2)N=C(C2CCCCC2)c2ccccc21 | – | – | – | – | 2200 | 1020
7 | CCCN1C(=O)C(NC(=O)Nc2ccc(N3CCN(c4ccccc4)CC3)cc2)N=C(C2CCCCC2)c2ccccc21 (configuration not stated) | – | – | – | – | – | > 10000
8 | CCCN1C(=O)C(NC(=O)Nc2ccc(N3CCN(c4ccccn4)CC3)cc2)N=C(C2CCCCC2)c2ccccc21 (configuration not stated) | – | – | – | – | – | 97.5
9 | CCCN1C(=O)C(NC(=O)Nc2ccc(N3CCCCC3)cc2)N=C(C2CCCCC2)c2ccccc21 (configuration not stated) | – | – | – | – | – | > 10000
10 | CCCN1C(=O)C(NC(=O)Nc2ccc(N3CCN(c4cccnc4)CC3)cc2)N=C(C2CCCCC2)c2ccccc21 (configuration not stated) | – | – | – | – | – | 85
11 | O=C(CCCN1C(=O)CN=C(C2CCCCC2)c2ccccc21)Nc1ccc(N2CCC(N3CCCCC3)CC2)cc1 | – | – | – | – | – | 141
12 | CCCN1C(=O)C(NC(=O)Nc2ccc(N3CCC(c4ccncc4)CC3)cc2)N=C(CCc2ccccc2)c2ccccc21 (configuration not stated) | – | – | – | – | – | 55
13 | CCCN1C(=O)C(NC(=O)Nc2ccc(N3CCC(N(C)C)CC3)cc2)N=C(C2CCCCC2)c2ccccc21 (configuration not stated) | – | – | – | – | 164 | 28
